In ChEMBL document CHEMBL2321836, “Discovery of novel Trypanosoma brucei phosphodiesterase B1 inhibitors by virtual screening against the unliganded TbrPDEB1 crystal structure” (J Med Chem, 2013):
pIC50: −log10 of the molar value.

Columns and labels:
[1] = biological target: 3',5'-cyclic-AMP phosphodiesterase 4B (Homo sapiens, UniProt Q07343); test: Inhibition of human full length PDE4B expressed in insect SF21 cells using cAMP as substrate by scintillation proximity assay
In short: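 Full-length enzyme harvested by sonication of supernatants of overexpressing Sf21 cells. Scintillation proximity assay with 0.5 μM cAMP substrate. Enzyme level set so that <20% of cAMP was consumed. Blanks used denatured protein. Run in at least duplicate. IC50 obtained by a one-site competitive binding fit, with curves assumed to plateau at 100% inhibition.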

[2] = biological target: T1, Class 1 phosphodiesterase PDEB1 (Trypanosoma brucei, UniProt Q8WQX9); test: Inhibition of Trypanosoma brucei full length PDEB1 expressed in insect SF21 cells using cAMP as substrate by scintillation proximity assay
T1 sequence (Q8WQX9 whole entry): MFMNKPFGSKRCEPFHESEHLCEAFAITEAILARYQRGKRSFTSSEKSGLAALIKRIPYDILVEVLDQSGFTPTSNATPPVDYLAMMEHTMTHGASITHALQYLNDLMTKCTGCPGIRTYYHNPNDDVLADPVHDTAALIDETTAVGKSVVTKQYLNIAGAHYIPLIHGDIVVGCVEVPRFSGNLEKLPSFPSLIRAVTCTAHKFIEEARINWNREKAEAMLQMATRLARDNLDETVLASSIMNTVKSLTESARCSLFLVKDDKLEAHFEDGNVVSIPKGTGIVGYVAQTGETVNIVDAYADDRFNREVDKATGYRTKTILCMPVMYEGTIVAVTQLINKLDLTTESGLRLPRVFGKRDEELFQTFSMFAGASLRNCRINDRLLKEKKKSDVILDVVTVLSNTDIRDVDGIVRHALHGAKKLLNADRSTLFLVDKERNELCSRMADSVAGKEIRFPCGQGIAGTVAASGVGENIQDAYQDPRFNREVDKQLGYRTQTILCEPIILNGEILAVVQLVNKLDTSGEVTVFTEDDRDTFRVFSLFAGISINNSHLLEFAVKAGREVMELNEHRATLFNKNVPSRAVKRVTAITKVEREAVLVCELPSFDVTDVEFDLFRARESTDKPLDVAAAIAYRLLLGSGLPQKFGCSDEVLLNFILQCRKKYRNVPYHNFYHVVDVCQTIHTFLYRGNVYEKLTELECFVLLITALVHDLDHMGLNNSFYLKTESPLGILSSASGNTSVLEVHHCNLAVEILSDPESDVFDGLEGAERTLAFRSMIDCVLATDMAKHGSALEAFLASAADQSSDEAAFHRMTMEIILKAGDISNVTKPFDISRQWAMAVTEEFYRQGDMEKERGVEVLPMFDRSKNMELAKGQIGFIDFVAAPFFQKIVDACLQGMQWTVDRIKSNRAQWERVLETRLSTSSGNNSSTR
In short: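 Full-length enzyme harvested by sonication of supernatants of overexpressing Sf21 cells. Scintillation proximity assay with 0.5 μM cAMP substrate. Enzyme level set so that <20% of cAMP was consumed. Blanks used denatured protein. Run in at least duplicate.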

[3] = Selectivity ratio of IC50 for Trypanosoma brucei PDEB1 to IC50 for human PDE4B

3',5'-cyclic-AMP phosphodiesterase 4B, sequence (Q07343 whole entry): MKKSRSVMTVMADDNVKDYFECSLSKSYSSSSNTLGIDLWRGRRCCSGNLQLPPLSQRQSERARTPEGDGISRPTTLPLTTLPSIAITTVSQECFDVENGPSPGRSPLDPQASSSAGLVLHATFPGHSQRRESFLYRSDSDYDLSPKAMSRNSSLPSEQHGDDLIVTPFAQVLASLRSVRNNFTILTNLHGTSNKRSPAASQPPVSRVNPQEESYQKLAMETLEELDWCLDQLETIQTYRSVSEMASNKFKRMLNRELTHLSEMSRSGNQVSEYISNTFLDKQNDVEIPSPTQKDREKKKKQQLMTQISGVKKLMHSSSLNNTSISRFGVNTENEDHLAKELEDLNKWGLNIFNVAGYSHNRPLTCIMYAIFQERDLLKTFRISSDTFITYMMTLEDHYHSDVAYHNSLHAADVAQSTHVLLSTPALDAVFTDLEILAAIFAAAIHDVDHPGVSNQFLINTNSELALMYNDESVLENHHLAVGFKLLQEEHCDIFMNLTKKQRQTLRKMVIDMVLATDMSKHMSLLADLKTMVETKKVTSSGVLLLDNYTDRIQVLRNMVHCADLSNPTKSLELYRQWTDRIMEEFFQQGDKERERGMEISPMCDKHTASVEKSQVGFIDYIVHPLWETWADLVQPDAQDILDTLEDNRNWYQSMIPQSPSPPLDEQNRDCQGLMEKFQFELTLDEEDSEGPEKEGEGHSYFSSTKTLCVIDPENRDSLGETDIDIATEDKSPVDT

SMILES	pIC50 [1]	pIC50 [2]	Ratio IC50 [3]
O=C1c2cccc3cccc(c23)C(=O)N1CCCC(=O)N(Cc1ccco1)C1CC1	4.80	4.39	2.6
Cc1cc(SCC(=O)c2ccc(O)c(O)c2)n2nc(C)c(-c3ccccc3)c2n1	5.30	4.89	–
CCCn1c(=O)n(C)c(=O)c2c(SCC(=O)c3ccc(Cl)cc3)nc(CC(C)C)nc21	4.59	5.00	0.4

Other lines, results leading:

pIC50 [1]	pIC50 [2]	Ratio IC50 [3]	SMILES
4.17	4.12	–	O=C(NCc1ccc(Cn2cncn2)cc1)c1ccc2[nH]c3c(c2c1)CCCC3
4.85	4.92	–	O=C(CCCSc1ncnc2sc(-c3ccccc3)cc12)N1CCOCC1
4.82	4.27	3.6	O=C(CCc1nc2ccccc2n(CCc2ccccc2)c1=O)N1CCCCC1
